Values after ≈ are worked out from the molar mass of the structure shown.
Tests used:
[1] = target: T1, C-X-C chemokine receptor type 3 (Homo sapiens, UniProt P49682); assay: Antagonist activity at human recombinant CXCR3 receptor expressed in CHO-K1 cells assessed as human IP10-induced calcium flux by FLIPR assay; assay type: functional, cell-based
T1 sequence (P49682 whole entry): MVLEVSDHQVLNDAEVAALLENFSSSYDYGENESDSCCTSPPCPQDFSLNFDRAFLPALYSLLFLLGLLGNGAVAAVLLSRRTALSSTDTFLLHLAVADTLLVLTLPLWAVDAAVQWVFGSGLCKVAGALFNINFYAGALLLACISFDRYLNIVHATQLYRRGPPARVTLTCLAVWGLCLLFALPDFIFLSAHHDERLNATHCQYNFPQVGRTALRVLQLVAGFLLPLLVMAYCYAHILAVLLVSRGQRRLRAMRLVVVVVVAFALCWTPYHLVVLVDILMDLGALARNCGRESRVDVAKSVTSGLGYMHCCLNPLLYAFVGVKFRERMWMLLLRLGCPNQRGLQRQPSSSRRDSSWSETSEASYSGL

[2] = target: Cytochrome P450 2C9 (Homo sapiens, UniProt P11712); assay: Inhibition of CYP2C9; assay type: ADME
Chain of Cytochrome P450 2C9 (P11712 whole entry): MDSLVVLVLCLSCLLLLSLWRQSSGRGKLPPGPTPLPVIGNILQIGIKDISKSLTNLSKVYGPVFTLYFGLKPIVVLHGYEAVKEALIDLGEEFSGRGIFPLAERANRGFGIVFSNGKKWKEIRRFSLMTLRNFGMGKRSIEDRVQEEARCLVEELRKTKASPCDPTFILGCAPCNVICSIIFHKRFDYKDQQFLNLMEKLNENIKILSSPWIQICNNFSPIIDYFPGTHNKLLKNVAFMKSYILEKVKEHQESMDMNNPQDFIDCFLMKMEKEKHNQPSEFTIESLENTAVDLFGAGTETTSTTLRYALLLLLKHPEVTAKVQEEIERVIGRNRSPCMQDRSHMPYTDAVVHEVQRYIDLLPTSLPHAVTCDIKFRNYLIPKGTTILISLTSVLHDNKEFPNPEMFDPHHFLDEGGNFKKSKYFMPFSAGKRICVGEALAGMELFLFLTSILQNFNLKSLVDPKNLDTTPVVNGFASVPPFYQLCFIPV

[3] = target: T2, C-X-C chemokine receptor type 3 (Mus musculus, UniProt O88410); assay: Antagonist activity at mouse recombinant CXCR3 expressed in human U2OS cells; assay type: functional, cell-based
T2 sequence (O88410 whole entry): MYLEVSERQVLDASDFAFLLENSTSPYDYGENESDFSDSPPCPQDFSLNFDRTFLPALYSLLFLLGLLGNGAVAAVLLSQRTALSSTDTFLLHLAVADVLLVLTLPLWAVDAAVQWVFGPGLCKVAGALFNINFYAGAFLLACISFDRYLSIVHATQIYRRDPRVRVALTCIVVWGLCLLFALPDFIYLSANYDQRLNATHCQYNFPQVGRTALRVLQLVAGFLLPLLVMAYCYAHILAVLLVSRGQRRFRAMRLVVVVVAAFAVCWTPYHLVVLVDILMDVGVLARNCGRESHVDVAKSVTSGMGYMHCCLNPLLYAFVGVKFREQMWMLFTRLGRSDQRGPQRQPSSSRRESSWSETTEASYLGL
Outline: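 Human U2OS cells were transiently transduced with a mixture of recombinant BacMam viruses, one expressing murine CXCR3 and one expressing chimeric G-protein Gqi5.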

[4] = target: T3, Cytochrome P450 3A4 (Homo sapiens, UniProt P08684); assay: Inhibition of CYP3A4 red; assay type: ADME
T3 sequence (P08684 whole entry): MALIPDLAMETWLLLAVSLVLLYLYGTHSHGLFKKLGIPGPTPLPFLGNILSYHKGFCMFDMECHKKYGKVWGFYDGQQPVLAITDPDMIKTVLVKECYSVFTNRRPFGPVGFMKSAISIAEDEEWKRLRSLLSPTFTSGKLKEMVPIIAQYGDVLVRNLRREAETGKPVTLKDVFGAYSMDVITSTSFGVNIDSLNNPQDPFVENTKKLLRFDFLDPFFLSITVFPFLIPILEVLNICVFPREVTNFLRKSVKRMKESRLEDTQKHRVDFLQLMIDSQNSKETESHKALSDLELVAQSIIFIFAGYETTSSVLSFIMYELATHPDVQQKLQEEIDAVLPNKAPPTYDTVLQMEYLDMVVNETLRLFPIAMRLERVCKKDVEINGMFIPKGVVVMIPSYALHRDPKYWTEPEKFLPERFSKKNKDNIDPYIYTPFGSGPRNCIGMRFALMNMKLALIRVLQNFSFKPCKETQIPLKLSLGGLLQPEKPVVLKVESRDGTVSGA

[5] = target: T3, Cytochrome P450 3A4; assay: Inhibition of CYP3A4 green; assay type: ADME
[6] = target: Cytochrome P450 2D6 (Homo sapiens, UniProt P10635); assay: Inhibition of CYP2D6; assay type: ADME
Chain of Cytochrome P450 2D6 (P10635 whole entry): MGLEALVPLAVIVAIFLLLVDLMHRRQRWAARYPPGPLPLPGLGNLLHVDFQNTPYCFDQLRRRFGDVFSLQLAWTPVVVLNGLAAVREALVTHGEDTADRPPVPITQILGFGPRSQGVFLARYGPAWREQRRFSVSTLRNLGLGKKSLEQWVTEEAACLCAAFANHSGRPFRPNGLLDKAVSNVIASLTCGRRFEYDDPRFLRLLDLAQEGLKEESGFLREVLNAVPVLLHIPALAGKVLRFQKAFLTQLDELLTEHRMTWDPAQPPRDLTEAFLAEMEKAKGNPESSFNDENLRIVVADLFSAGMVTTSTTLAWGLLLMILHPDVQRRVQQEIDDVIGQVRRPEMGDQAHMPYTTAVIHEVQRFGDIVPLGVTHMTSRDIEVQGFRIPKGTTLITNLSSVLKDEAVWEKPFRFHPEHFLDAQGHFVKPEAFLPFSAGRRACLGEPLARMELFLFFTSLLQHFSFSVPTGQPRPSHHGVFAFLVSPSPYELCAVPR

[7] = target: Cytochrome P450 2C19 (Homo sapiens, UniProt P33261); assay: Inhibition of CYP2C19; assay type: ADME
Chain of Cytochrome P450 2C19 (P33261 whole entry): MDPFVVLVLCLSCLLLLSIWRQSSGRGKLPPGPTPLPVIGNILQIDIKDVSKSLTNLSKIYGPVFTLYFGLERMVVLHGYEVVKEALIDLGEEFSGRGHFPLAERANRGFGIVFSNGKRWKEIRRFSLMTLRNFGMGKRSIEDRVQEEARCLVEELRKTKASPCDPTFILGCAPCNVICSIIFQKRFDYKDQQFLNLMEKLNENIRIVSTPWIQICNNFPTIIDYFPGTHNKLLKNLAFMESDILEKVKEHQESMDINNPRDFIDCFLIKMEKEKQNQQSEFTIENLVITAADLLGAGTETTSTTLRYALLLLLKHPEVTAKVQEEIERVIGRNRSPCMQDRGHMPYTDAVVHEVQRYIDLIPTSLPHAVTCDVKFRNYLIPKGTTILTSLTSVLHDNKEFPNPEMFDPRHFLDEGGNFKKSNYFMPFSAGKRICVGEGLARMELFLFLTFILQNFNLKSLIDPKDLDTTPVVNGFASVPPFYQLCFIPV

[8] = target: T1, C-X-C chemokine receptor type 3; assay: Antagonist activity at human recombinant CXCR3 receptor assessed as human IP10-induced calcium mobilization by FLIPR assay; assay type: functional; details: read-out: pA2 (converted)
[9] = target: T4, Cytochrome P450 1A2 (Homo sapiens, UniProt P05177); assay: Inhibition of CYP1A2; assay type: ADME
T4 sequence (P05177 whole entry): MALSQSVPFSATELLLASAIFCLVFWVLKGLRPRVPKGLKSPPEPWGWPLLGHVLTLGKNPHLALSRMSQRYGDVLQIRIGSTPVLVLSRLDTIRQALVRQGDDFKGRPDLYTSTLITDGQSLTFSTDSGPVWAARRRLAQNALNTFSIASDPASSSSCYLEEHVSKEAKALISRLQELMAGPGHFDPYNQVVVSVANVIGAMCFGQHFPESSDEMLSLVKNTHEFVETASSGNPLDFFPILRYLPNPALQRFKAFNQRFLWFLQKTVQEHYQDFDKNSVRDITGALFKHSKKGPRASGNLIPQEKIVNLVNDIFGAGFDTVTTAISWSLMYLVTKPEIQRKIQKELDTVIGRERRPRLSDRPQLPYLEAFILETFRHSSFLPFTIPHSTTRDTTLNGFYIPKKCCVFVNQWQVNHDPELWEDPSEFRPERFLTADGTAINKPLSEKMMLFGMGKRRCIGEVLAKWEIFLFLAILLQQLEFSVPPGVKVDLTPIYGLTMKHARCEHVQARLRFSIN

[10] = target: Voltage-gated inwardly rectifying potassium channel KCNH2 (Homo sapiens, UniProt Q12809); assay: Binding affinity to human ERG
Chain of Voltage-gated inwardly rectifying potassium channel KCNH2 (Q12809 whole entry): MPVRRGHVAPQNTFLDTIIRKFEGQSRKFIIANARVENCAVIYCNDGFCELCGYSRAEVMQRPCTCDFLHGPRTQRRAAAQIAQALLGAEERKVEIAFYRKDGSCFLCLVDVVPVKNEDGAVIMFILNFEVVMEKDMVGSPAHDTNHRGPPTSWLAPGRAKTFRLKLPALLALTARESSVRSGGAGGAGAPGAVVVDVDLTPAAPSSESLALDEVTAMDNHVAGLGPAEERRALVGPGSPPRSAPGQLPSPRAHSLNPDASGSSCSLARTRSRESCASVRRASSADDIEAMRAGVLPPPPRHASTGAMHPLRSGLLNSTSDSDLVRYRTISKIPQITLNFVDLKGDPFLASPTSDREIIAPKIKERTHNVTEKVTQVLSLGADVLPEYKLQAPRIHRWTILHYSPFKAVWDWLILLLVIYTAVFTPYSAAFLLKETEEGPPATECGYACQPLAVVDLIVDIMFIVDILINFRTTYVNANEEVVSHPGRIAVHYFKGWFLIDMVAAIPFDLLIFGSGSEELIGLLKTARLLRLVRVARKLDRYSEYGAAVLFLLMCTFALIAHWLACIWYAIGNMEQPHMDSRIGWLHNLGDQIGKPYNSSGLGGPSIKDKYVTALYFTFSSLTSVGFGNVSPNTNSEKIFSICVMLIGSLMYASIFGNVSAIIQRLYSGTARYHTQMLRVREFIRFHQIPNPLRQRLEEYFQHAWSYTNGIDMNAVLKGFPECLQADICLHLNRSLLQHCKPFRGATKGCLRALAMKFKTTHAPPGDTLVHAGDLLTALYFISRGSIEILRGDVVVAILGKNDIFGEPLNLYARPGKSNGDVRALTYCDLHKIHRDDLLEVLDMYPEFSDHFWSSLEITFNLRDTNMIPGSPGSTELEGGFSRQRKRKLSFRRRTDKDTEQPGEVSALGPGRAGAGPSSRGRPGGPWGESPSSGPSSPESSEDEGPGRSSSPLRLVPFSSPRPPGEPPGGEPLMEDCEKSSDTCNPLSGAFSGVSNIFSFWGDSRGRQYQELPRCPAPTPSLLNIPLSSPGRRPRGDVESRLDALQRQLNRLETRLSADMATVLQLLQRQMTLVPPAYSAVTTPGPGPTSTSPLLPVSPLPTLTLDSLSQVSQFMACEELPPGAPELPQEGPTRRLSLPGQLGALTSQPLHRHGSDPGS

[11] = Oral bioavailability in rat at 2.0 mg/kg; assay type: ADME, organism-based; details: in vivo
[12] = Clearance in rat at 1.1 mg/kg, iv and 2.0 mg/kg, po; assay type: ADME, organism-based; details: in vivo
[13] = system: Rattus norvegicus; assay: Half life in rat at 1.1 mg/kg, iv and 2.0 mg/kg, po; assay type: ADME, organism-based; details: in vivo
[14] = Permeability across artificial membrane; assay type: ADME; details: PAMPA; read-out: permeability
[15] = Volume of distribution at steady state in rat a 1.1 mg/kg, iv and 2.0 mg/kg, po; assay type: ADME, organism-based; details: in vivo, read-out: Vdss
[16] = Aqueous solubility of the compound; assay type: physicochemical; details: buffer

Row | IC50 [1] [nM] | IC50 [2] [µM] | IC50 [3] [nM] | IC50 [4] [nM] | IC50 [5] [µM] | IC50 [6] [µM] | IC50 [7] [µM] | Kb [8] [nM] | IC50 [9] [nM] | bioavailability [11] [%] | clearance [12] [mL/min/kg] | t1/2 [13] [min] | Papp [14] [×10⁻⁶ cm/s] | Vd [15] [L/kg] | solubility [16] [µg/mL] | Compound | IC50 [10] [µM]
1 | 31.6 | 4 | 200 | > 25000 | 13.6 | > 25 | 4 | 20 | > 25000 | – | – | – | – | – | – | C[C@H]1CN(S(=O)(=O)C[C@]23CC[C@H](C[C@@H]2O)C3(C)C)CCN1c1ncc(C(F)(F)F)cc1F | –
2 | 79.4 | – | 501 | 320 | – | – | – | 25.1 | 160 | 8 | 108 | 30 | 35.2 | 2.2 | 4 (≈ 8.38 µM) | C[C@H]1CN(S(=O)(=O)C[C@]23CC[C@H](CC2=O)C3(C)C)CCN1c1ncc(C(F)(F)F)cc1F | > 63
